{"source": "ChEMBL document CHEMBL1128425", "about": "“5-Methyl-1-(3-pyridylcarbamoyl)-1,2,3,5-tetrahydropyrrolo[2,3-f]indole: a novel 5-HT2C/5-HT2B receptor antagonist with improved affinity, selectivity, and oral activity” (J Med Chem, 1995)", "key": {"[1]": {"biological_target": "T1, Adenosine receptor A1 (Rattus norvegicus, UniProt P25099)", "T1 sequence (P25099 whole entry)": "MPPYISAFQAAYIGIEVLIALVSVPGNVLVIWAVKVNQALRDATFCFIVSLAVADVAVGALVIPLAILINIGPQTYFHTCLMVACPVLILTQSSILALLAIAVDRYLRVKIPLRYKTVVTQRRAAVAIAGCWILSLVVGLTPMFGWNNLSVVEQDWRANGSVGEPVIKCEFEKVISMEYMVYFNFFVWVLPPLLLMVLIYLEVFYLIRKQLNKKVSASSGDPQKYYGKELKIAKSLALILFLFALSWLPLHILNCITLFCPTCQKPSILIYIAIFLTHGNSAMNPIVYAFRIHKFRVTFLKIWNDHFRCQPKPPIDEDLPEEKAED", "test": "Binding affinity against rat Adenosine A1 receptor"}, "[2]": {"biological_target": "5-hydroxytryptamine receptor 4 (Rattus norvegicus, UniProt Q62758)", "sequence (Q62758 whole entry)": "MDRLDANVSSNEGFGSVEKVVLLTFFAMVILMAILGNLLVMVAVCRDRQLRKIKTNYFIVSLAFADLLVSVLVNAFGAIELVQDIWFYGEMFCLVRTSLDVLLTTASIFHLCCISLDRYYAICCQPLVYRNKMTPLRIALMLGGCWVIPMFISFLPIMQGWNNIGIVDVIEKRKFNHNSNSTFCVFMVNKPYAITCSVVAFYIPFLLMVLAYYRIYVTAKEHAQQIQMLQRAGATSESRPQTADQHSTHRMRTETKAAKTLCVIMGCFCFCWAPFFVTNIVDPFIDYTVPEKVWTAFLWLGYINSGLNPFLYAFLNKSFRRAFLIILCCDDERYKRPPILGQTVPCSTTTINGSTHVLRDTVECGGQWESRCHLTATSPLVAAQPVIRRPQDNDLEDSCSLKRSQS", "test": "Binding affinity against rat 5-hydroxytryptamine 4 receptor"}, "[3]": {"biological_target": "T2, Adrenergic receptor alpha-1 (Rattus norvegicus, UniProt P15823+P23944+P43140)", "T2 sequence (P15823 whole entry)": "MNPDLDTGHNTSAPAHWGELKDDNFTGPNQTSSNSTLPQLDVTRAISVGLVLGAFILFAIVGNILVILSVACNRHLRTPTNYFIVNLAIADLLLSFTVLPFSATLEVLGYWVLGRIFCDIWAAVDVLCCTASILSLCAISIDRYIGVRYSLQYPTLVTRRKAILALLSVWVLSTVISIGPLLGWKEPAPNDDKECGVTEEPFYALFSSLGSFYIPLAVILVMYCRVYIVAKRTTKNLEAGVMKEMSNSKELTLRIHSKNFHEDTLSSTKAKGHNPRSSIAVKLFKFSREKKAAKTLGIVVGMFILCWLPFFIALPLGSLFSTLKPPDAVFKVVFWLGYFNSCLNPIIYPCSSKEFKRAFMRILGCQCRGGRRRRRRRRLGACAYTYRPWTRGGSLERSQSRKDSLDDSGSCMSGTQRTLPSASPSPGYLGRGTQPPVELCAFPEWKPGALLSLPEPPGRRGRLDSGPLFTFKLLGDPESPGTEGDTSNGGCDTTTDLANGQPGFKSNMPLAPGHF", "T2 sequence (P23944 whole entry)": "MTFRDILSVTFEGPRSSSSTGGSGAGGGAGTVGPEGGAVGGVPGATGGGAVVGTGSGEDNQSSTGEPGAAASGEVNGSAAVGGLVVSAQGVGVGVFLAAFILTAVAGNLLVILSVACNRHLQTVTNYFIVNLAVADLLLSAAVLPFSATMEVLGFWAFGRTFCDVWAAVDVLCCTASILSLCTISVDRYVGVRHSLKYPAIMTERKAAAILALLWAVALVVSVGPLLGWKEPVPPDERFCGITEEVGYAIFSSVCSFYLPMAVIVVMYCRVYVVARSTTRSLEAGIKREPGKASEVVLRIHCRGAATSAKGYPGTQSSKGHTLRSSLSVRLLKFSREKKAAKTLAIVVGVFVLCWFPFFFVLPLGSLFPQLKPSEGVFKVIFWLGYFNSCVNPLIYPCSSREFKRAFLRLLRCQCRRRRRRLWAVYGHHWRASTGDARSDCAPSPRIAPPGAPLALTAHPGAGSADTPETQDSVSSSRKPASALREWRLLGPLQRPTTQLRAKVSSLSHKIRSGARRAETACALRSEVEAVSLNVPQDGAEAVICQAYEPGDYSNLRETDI", "T2 sequence (P43140 whole entry)": "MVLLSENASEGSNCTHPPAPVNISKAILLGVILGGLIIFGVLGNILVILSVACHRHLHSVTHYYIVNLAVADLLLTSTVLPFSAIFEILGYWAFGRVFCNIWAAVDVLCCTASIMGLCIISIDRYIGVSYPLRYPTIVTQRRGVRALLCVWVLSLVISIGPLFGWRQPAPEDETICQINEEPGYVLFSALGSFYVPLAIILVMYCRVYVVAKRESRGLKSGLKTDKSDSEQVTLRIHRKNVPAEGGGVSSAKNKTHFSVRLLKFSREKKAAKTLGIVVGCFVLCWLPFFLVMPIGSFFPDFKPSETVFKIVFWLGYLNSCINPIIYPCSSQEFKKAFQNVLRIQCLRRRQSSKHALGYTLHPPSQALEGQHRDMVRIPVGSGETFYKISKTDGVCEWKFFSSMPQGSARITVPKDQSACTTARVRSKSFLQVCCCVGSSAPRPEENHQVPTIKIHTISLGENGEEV", "test": "Binding affinity against rat Alpha-1 adrenergic receptor", "type": "protein assay"}, "[4]": {"biological_target": "D(2) dopamine receptor (Homo sapiens, UniProt P14416)", "sequence (P14416 whole entry)": "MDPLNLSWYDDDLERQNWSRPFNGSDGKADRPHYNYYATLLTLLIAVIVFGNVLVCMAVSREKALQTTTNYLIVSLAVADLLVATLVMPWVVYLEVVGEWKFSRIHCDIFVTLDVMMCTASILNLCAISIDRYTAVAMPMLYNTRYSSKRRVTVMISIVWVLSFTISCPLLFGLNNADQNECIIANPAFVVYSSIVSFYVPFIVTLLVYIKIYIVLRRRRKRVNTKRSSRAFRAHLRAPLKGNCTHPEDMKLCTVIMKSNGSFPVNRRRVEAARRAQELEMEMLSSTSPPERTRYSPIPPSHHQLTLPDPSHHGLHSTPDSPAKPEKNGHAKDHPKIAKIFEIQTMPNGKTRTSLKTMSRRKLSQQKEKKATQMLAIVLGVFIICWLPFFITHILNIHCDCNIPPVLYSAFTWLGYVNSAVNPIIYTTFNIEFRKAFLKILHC", "test": "Binding affinity against human Dopamine receptor D2 expressed in CHO cells using [125I]iodosulpiride", "type": "cell-based"}, "[5]": {"biological_target": "Histamine H1 receptor (Cavia porcellus, UniProt P31389)", "sequence (P31389 whole entry)": "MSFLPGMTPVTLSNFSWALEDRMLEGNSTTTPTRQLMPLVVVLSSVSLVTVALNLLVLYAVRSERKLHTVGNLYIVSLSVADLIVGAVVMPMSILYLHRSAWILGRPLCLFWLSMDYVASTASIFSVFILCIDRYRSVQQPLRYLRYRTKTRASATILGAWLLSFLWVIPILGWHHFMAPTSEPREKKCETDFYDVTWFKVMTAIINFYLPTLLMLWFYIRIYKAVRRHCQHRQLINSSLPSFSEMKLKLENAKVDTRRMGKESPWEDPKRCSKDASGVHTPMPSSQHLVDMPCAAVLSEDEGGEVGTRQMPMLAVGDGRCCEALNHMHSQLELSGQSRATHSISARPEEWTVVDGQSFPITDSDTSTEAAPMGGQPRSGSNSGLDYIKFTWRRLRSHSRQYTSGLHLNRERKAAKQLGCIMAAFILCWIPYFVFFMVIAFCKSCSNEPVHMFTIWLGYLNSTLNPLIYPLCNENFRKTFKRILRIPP", "test": "Binding affinity against guinea pig H1 receptor"}, "[6]": {"biological_target": "T3, 5-hydroxytryptamine receptor 1A (Rattus norvegicus, UniProt P19327)", "T3 sequence (P19327 whole entry)": "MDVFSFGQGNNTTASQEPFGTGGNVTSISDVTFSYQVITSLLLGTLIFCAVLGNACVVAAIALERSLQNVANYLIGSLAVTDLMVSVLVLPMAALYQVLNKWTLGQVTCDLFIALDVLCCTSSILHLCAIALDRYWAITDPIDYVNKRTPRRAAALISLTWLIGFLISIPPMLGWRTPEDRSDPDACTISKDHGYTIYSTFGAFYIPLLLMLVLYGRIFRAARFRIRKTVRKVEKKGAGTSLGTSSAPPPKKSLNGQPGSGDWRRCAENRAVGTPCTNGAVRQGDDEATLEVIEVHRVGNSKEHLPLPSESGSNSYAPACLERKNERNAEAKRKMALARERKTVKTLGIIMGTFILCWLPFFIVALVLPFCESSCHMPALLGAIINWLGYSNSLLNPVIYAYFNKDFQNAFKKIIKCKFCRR", "test": "Binding affinity against rat 5-hydroxytryptamine 1A receptor"}, "[7]": {"tested_on": "Rattus norvegicus", "test": "In vivo potency to block hypolocomotion response to m-CPP in rat after oral administration", "type": "functional", "conditions": "read-out: ID50 (the source's name)"}, "[8]": {"biological_target": "5-hydroxytryptamine receptor 1E (Homo sapiens, UniProt P28566)", "sequence (P28566 whole entry)": "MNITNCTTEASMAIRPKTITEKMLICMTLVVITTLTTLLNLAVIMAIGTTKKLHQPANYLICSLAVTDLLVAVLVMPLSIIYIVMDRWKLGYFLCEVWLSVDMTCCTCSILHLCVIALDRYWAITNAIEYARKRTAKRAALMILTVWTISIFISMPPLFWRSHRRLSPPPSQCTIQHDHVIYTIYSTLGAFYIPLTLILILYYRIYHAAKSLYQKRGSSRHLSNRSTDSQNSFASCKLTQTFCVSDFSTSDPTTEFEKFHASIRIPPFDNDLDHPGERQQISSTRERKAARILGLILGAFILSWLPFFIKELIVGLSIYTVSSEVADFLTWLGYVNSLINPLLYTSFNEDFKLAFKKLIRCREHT", "test": "Binding affinity against human 5-hydroxytryptamine 1E receptor expressed in CHO cells", "type": "cell-based", "procedure,_shortened": "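Displacement binding at cloned human 5-HT1E receptors expressed in CHO cells, using [³H]-5-HT as radioligand.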"}, "[9]": {"biological_target": "5-hydroxytryptamine receptor 2B (Rattus norvegicus, UniProt P30994)", "sequence (P30994 whole entry)": "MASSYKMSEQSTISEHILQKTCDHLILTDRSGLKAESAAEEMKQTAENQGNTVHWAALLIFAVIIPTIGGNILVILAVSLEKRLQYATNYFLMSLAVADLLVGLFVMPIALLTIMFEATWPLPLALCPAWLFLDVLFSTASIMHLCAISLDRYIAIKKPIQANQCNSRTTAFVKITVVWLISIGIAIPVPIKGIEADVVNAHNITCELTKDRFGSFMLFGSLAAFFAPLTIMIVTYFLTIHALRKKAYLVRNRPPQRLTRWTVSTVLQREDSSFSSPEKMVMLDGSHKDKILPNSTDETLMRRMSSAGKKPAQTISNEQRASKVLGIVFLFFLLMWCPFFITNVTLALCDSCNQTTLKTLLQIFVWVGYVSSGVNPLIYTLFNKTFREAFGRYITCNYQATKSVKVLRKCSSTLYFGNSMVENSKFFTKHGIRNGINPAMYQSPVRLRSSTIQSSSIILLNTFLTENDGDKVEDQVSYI", "test": "Inhibitory potency against rat stomach fundus 5-hydroxytryptamine 2B receptor", "type": "tissue-based", "conditions": "read-out: pA2 (converted)", "procedure,_shortened": "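Functional antagonism in isolated rat stomach fundus, with contraction evoked by 5-HT as the agonist. Values are means ± SEM of n ≥ 3 determinations.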"}, "[10]": {"biological_target": "D(3) dopamine receptor (Homo sapiens, UniProt P35462)", "sequence (P35462 whole entry)": "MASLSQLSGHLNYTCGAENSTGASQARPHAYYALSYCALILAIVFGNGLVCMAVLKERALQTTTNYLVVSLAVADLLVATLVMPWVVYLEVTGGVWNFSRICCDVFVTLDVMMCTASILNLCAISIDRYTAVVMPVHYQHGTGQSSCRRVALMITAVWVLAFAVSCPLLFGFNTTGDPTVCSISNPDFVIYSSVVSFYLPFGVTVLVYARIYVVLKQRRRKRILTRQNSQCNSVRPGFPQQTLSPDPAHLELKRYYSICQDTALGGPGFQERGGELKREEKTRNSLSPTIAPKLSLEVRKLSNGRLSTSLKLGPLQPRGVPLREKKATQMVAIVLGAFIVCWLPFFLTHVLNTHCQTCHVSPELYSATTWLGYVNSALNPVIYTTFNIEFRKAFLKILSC", "test": "Binding affinity human Dopamine receptor D3 expressed in CHO cells using [125I]iodosulpiride", "type": "cell-based"}, "[11]": {"biological_target": "T4, Serotonin 3 (5-HT3) receptor (Rattus norvegicus, UniProt P35563+Q9JJ16)", "T4 sequence (P35563 whole entry)": "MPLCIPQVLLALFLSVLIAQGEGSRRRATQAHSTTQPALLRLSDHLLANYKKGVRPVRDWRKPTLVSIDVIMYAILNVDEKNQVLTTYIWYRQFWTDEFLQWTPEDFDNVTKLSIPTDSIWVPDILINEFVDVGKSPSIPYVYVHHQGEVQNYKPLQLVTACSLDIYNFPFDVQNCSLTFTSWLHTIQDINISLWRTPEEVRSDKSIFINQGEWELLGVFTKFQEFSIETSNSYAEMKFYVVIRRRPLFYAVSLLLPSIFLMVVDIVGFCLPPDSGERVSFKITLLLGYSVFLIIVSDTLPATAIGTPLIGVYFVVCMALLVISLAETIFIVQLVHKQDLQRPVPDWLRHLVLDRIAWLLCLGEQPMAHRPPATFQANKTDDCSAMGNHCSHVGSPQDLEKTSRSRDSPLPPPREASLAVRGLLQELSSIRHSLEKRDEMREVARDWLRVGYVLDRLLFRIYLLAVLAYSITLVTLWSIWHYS", "T4 sequence (Q9JJ16 whole entry)": "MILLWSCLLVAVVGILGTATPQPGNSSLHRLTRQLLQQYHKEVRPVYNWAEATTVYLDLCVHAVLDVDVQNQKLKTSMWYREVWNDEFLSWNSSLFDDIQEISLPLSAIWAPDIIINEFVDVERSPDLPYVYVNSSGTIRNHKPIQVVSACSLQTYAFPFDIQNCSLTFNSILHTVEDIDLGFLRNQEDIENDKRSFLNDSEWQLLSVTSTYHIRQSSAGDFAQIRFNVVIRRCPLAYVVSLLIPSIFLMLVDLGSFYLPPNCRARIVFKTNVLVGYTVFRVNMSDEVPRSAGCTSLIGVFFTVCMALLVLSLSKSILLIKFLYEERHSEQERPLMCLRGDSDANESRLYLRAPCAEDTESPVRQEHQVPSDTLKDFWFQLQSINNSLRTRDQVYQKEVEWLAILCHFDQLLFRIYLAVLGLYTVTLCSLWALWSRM", "test": "Binding affinity against rat 5-hydroxytryptamine 3 receptor", "type": "protein-complex assay"}, "[12]": {"biological_target": "5-hydroxytryptamine receptor 1D (Cavia porcellus, UniProt Q60484)", "sequence (Q60484 whole entry)": "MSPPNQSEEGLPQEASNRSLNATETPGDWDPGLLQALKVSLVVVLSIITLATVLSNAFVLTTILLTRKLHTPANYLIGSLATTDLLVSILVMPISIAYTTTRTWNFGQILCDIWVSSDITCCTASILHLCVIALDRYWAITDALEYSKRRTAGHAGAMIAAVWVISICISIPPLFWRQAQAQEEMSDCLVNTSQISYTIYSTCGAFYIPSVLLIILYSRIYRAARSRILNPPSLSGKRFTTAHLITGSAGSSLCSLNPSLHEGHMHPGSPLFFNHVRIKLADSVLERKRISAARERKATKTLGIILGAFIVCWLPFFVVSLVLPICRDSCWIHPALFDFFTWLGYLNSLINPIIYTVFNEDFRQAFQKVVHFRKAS", "test": "Binding affinity against guinea pig 5-hydroxytryptamine 1D receptor"}, "[13]": {"biological_target": "5-hydroxytryptamine receptor 2A (Homo sapiens, UniProt P28223)", "sequence (P28223 whole entry)": "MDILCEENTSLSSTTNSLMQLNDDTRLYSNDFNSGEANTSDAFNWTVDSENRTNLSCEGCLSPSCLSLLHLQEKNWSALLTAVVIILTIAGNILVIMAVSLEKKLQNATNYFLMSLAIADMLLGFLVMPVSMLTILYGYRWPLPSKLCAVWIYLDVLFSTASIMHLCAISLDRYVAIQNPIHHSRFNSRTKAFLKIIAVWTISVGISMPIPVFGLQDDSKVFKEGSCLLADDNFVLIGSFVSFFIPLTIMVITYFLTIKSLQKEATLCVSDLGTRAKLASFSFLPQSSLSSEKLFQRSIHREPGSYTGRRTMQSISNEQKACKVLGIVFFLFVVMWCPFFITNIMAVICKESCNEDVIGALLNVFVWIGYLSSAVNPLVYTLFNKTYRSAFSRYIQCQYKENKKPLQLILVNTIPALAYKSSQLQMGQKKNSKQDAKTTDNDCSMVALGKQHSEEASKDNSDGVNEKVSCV", "test": "Binding affinity against human 5-hydroxytryptamine 2A receptor expressed in 293 cells using [3H]ketanserin", "type": "cell-based, HEK293", "procedure,_shortened": "(§1)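 Radioligand binding at cloned human receptors expressed in 293 cells: [³H]ketanserin for 5-HT2A, [³H]mesulergine for 5-HT2C. Values are means ± SEM of n ≥ 3 determinations.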"}, "[14]": {"biological_target": "T5, 5-hydroxytryptamine receptor 2C (Homo sapiens, UniProt P28335)", "T5 sequence (P28335 whole entry)": "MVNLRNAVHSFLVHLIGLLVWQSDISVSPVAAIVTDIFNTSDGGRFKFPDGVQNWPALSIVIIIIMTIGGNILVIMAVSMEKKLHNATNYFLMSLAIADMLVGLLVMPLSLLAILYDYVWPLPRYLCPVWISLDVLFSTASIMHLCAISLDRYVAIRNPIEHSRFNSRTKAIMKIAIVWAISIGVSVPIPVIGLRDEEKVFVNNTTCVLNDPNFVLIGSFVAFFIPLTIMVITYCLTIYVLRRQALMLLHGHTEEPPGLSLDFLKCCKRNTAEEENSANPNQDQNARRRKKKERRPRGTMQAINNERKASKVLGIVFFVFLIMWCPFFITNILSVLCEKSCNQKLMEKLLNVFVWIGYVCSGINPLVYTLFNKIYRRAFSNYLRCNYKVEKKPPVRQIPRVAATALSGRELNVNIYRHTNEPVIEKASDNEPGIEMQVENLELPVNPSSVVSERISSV", "test": "(§2) Binding affinity against human 5-hydroxytryptamine 2C receptor expressed in 293 cells using [3H]mesulergine", "type": "cell-based, HEK293", "procedure,_shortened": "as §1"}, "[15]": {"biological_target": "T5, 5-hydroxytryptamine receptor 2C", "test": "as §2", "type": "cell-based, HEK293", "procedure,_shortened": "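Radioligand binding to cloned human receptor in 293 cells with [3H]mesulergine; values are means ± SEM of at least 3 determinations.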", "remark": "listed apart in the source"}}}
{"smiles": "Cn1ccc2cc3c(cc21)CCN3C(=O)Nc1cccnc1", "values": [{"measurement": "Ki", "setting": "[1]", "value": "> 50100", "unit": "nM"}, {"measurement": "Ki", "setting": "[2]", "value": 5010, "unit": "nM"}, {"measurement": "Log Ki", "setting": "[3]", "value": "> -5"}, {"measurement": "Ki", "setting": "[4]", "value": "> 10000", "unit": "nM"}, {"measurement": "Ki", "setting": "[5]", "value": "> 10000", "unit": "nM"}, {"measurement": "Ki", "setting": "[6]", "value": "> 10000", "unit": "nM"}, {"measurement": "ED50", "setting": "[7]", "value": 5.5, "unit": "mg/kg"}, {"measurement": "Ki", "setting": "[8]", "value": "> 5010", "unit": "nM"}, {"measurement": "Kb", "setting": "[9]", "value": 3.31, "unit": "nM"}, {"measurement": "Ki", "setting": "[10]", "value": "> 10000", "unit": "nM"}, {"measurement": "Ki", "setting": "[11]", "value": "> 10000", "unit": "nM"}, {"measurement": "Ki", "setting": "[12]", "value": "> 1000", "unit": "nM"}, {"measurement": "Ki", "setting": "[13]", "value": 1620, "unit": "nM"}]}
{"smiles": "Cn1ccc2c3c(ccc21)N(C(=O)Nc1cccnc1)CC3", "values": [{"measurement": "Ki", "setting": "[14]", "value": 66.1, "unit": "nM"}, {"measurement": "Kb", "setting": "[9]", "value": 17.8, "unit": "nM"}, {"measurement": "Ki", "setting": "[13]", "value": 2880, "unit": "nM"}]}
{"smiles": "Cl.Cn1ccc2cc(NC(=O)Nc3cccnc3)ccc21", "values": [{"measurement": "Ki", "setting": "[15]", "value": 138, "unit": "nM"}, {"measurement": "ED50", "setting": "[7]", "value": 19.2, "unit": "mg/kg"}, {"measurement": "Kb", "setting": "[9]", "value": 39.8, "unit": "nM"}]}
{"smiles": "Cn1ccc2cc3c(cc21)CCCN3C(=O)Nc1cccnc1", "values": [{"measurement": "Ki", "setting": "[14]", "value": 4070, "unit": "nM"}, {"measurement": "Kb", "setting": "[9]", "value": 53.7, "unit": "nM"}, {"measurement": "Ki", "setting": "[13]", "value": "> 6310", "unit": "nM"}]}
{"smiles": "Cn1ccc2c3c(ccc21)N(C(=O)Nc1cccnc1)CCC3", "values": [{"measurement": "Ki", "setting": "[14]", "value": "> 6310", "unit": "nM"}, {"measurement": "Kb", "setting": "[9]", "value": 60.3, "unit": "nM"}, {"measurement": "Ki", "setting": "[13]", "value": "> 6310", "unit": "nM"}]}
